Reference: publication PMC10150327 (NAR Cancer, 2023)

Columns and labels:
[1] = test system: BRCA2-depleted cells; settings: cited from earlier work
[2] = test system: association of RAD52 with parental ssDNA; experiment: In situ proximity ligation assay; assay type: cell-based; settings: after HU treatment
Outline: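 Parental DNA was labelled with 50 μM IdU for 20 h, then 2 h in fresh DMEM before treatment. Cells were Triton-permeabilised (0.5%, 10 min, 4°C), fixed in 3% formaldehyde/2% sucrose and blocked in 3% BSA. Probes: rabbit anti-RAD52 (1:150) plus mouse anti-IdU (1:10), then PLA probes, each 1 h at 37°C. Ligation and rolling-circle amplification used a TRITC oligo. Single-antibody controls were included; spots per cell given as mean ± SE.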

[3] = test system: MRC5 SV40 cells; experiment: Native IdU assay, nascent ssDNA; assay type: cell-based, human; settings: 2 mM HU, short treatment
[4] = test system: MRC5SV40 fibroblasts; experiment: Neutral comet assay, HU-induced DSBs; assay type: cell-based, human; settings: HU 24 h, inhibitor 30 min before HU
[5] = biological target: T1, RAD52–ssDNA interaction (Homo sapiens, UniProt P43351); settings: cited from earlier work
T1 sequence (P43351 1-418): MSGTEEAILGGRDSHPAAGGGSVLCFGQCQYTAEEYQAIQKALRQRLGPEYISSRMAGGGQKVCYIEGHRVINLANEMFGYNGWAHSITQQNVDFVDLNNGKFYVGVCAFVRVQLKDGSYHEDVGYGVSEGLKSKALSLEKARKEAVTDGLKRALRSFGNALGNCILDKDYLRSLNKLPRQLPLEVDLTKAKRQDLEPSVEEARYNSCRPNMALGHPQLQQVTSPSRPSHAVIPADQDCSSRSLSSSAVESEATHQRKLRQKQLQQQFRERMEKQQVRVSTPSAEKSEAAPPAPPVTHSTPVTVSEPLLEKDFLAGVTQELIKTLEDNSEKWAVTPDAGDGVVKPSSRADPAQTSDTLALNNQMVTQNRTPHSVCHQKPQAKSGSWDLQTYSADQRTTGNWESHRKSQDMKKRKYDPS

[6] = test system: EUFA423F; settings: cited from earlier work
[7] = test system: complemented cell line (HA); settings: cited from earlier work
[8] = biological target: RPA–ssDNA interaction (Homo sapiens, UniProt P27694); settings: cited from earlier work
[9] = biological target: the molecule itself; experiment: mass photometry

RPA–ssDNA interaction, sequence (P27694 whole entry): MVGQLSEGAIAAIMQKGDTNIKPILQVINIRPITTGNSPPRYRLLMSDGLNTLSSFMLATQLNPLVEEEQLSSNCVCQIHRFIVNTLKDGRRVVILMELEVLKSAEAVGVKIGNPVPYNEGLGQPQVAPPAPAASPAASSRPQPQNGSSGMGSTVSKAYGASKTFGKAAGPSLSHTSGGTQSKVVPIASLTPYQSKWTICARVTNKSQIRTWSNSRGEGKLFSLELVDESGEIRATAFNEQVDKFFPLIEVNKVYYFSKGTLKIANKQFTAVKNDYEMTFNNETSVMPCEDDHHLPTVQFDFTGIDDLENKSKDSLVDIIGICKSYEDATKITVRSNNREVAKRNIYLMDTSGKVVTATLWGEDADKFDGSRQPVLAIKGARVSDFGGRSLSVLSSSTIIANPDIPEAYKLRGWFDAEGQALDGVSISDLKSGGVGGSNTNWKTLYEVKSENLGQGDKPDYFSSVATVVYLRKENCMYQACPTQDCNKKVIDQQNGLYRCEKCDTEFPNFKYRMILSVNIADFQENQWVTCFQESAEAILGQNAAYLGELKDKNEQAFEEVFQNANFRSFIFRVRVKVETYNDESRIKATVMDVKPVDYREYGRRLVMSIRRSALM
RPA–ssDNA interaction, sequence (P15927 whole entry partner): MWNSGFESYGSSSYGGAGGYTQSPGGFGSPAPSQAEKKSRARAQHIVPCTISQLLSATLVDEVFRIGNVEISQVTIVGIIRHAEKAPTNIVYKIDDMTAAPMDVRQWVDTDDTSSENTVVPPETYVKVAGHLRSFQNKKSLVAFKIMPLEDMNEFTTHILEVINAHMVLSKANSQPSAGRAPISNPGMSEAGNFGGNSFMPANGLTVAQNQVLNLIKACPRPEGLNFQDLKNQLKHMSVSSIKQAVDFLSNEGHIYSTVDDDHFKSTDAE
RPA–ssDNA interaction, sequence (P35244 whole entry partner): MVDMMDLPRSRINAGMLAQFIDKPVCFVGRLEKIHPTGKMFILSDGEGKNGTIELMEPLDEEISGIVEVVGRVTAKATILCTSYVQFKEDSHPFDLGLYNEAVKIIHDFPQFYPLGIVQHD

Oc1cc(O)c2c(c1)O[C@H](c1cc(O)c(O)c(O)c1)[C@H](O)C2 [EGC, epigallocatechin]
Toxicity to BRCA2-depleted cells [1]: selectively toxic | Association of RAD52 with parental ssDNA (PLA spots per cell) [2]: supressed | Exposure of nascent ssDNA (native anti-IdU IF) [3]: significantly increased the level of ssDNA | DSBs formation (tail moment) in HU-treated cells [4]: significantly reduced | Competition with ssDNA binding to RAD52 [5]: competed with ssDNA binding to RAD52 | Specificity for RAD52 [5]: highly specific to RAD52

C[C@]1(c2nc3c(C(N)=O)cccc3[nH]2)CCCN1 [veliparib]
Sensitivity of EUFA423F cells [6]: sensitive | Sensitivity of complemented cell line (HA) [7]: resistant

CO[C@@]12[C@H](COC(N)=O)C3=C(C(=O)C(C)=C(N)C3=O)N1C[C@@H]1N[C@@H]12 [mitomycin C]
Sensitivity of complemented cell line (HA) [7]: resistant

O=C(O[C@@H]1Cc2c(O)cc(O)cc2O[C@@H]1c1cc(O)c(O)c(O)c1)c1cc(O)c(O)c(O)c1 [EGCG, epigallocatechin gallate]
Effect on ssDNA binding to RPA [8]: also inhibited the RPA–ssDNA interaction

B1: 6xHis-tagged human RAD52 (wild type) (natural protein)
chain: MSGTEEAILGGRDSHPAAGGGSVLCFGQCQYTAEEYQAIQKALRQRLGPEYISSRMAGGGQKVCYIEGHRVINLANEMFGYNGWAHSITQQNVDFVDLNNGKFYVGVCAFVRVQLKDGSYHEDVGYGVSEGLKSKALSLEKARKEAVTDGLKRALRSFGNALGNCILDKDYLRSLNKLPRQLPLEVDLTKAKRQDLEPSVEEARYNSCRPNMALGHPQLQQVTSPSRPSHAVIPADQDCSSRSLSSSAVESEATHQRKLRQKQLQQQFRERMEKQQVRVSTPSAEKSEAAPPAPPVTHSTPVTVSEPLLEKDFLAGVTQELIKTLEDNSEKWAVTPDAGDGVVKPSSRADPAQTSDTLALNNQMVTQNRTPHSVCHQKPQAKSGSWDLQTYSADQRTTGNWESHRKSQDMKKRKYDPS
stoichiometry N [9]: 10
